# Key:
# Aurora kinase A = biological target: T1, Aurora kinase A (Homo sapiens, UniProt O14965); experiment: Inhibition of human recombinant aurora A kinase
# T1 sequence (O14965 whole entry): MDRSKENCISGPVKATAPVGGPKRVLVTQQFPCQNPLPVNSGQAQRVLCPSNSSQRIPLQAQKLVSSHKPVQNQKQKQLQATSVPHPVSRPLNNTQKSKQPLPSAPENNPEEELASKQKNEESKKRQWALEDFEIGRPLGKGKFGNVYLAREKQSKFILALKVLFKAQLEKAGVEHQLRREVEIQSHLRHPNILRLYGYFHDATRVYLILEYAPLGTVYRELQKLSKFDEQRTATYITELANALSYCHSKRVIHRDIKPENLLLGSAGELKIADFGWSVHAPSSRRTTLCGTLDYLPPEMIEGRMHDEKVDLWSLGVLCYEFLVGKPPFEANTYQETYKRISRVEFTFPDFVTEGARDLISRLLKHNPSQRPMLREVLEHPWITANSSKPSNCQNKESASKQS
# Aurora kinase B = Aurora kinase B (Homo sapiens, UniProt Q96GD4); experiment: Inhibition of human recombinant aurora B kinase
# Chain of Aurora kinase B (Q96GD4 whole entry): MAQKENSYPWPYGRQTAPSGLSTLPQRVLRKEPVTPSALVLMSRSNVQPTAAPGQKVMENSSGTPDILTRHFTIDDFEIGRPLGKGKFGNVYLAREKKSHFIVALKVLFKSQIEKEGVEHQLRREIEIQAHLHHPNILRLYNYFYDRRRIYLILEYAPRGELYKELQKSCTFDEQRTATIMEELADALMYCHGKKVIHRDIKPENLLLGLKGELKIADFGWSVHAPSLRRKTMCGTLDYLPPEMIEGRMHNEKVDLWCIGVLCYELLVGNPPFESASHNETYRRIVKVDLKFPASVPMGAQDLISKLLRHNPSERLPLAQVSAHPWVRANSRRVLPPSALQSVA
# Method in brief: (§1)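 Recombinant human Aurora kinase (A, B or C); myelin basic protein substrate (1 mg/mL) with 15 µM [γ-33P]ATP in buffer C (25 mM Mops pH 7.2, 60 mM β-glycerophosphate, 15 mM p-nitrophenylphosphate, 5 mM EGTA, 15 mM MgCl2, 1 mM DTT, 1 mM vanadate, 1 mM phenylphosphate), 30 min at 30 °C. Stopped by spotting on P81 paper, washed in 1% phosphoric acid, scintillation counted. IC50 from dose-response curves over various concentrations.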
# Aurora kinase C = biological target: T2, Aurora kinase C (Homo sapiens, UniProt Q9UQB9); experiment: Inhibition of human recombinant aurora C kinase; method in brief: as §1
# T2 sequence (Q9UQB9 whole entry): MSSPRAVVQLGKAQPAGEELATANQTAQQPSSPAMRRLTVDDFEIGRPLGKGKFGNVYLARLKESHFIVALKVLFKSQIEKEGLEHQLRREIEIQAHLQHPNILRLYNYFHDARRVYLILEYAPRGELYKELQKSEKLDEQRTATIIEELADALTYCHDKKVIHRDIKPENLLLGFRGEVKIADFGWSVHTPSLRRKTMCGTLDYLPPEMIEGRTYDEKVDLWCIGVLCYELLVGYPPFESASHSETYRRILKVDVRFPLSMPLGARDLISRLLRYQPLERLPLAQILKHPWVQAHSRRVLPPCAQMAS
Structure (SMILES),IC50 (Aurora kinase A),IC50 (Aurora kinase B),IC50 (Aurora kinase C)
CO/N=C1\C(=C2\C(=O)Nc3c(Br)cccc32)Nc2ccccc21,> 100 µM,> 100 µM,> 100 µM
O=Nc1c(-c2c(O)[nH]c3c(Cl)cccc23)[nH]c2ccccc12,> 100 µM,8 µM,0.9 µM
O=Nc1c(-c2c(O)[nH]c3ccccc23)[nH]c2ccccc12 [INDIRUBIN-3-MONOXIME],4 µM,2.3 µM,0.3 µM
CO/N=C1\C(=C2\C(=O)Nc3c(F)cccc32)Nc2ccccc21,> 100 µM,> 100 µM,> 100 µM
O=C1Nc2cc(Br)ccc2/C1=C1/Nc2ccccc2/C1=N\O [6BIO],,0.9 µM,0.2 µM
O=Nc1c(-c2c(O)[nH]c3c(Br)cccc23)[nH]c2ccccc12,,4.6 µM,0.7 µM
O=Nc1c(-c2c(O)[nH]c3c(F)cccc23)[nH]c2ccccc12,2 µM,7 µM,1 µM
CO/N=C1\C(=C2\C(=O)Nc3c(Cl)cccc32)Nc2ccccc21,> 100 µM,> 100 µM,> 100 µM
CC(=O)O/N=C1\C(=C2\C(=O)Nc3c(Cl)cccc32)Nc2ccccc21,> 100 µM,> 100 µM,> 100 µM
CC(=O)O/N=C1\C(=C2\C(=O)Nc3c(Br)cccc32)Nc2ccccc21,> 100 µM,20 µM,4.5 µM
CC(=O)O/N=C1\C(=C2\C(=O)Nc3c(I)cccc32)Nc2ccccc21,> 100 µM,> 100 µM,28 µM
CO/N=C1\C(=C2\C(=O)Nc3c(I)cccc32)Nc2ccccc21,> 100 µM,> 100 µM,> 100 µM
CC(=O)O/N=C1\C(=C2\C(=O)Nc3c(F)cccc32)Nc2ccccc21,20 µM,8 µM,1 µM

# Other lines, results leading:
IC50 (Aurora kinase A),IC50 (Aurora kinase B),IC50 (Aurora kinase C),Structure (SMILES)
4.3 µM,3 µM,0.4 µM,CO/N=C1\C(c2c(O)[nH]c3ccccc23)=Nc2ccccc21
> 100 µM,> 100 µM,> 100 µM,O=C1C(c2c(O)[nH]c3c(Br)cccc23)=Nc2ccccc21
> 100 µM,> 100 µM,> 100 µM,O=C1C(c2c(O)[nH]c3c(F)cccc23)=Nc2ccccc21
2.3 µM,2.1 µM,0.7 µM,CC(=O)O/N=C1\C(c2c(O)[nH]c3ccccc23)=Nc2ccccc21
> 100 µM,10 µM,0.6 µM,O=Nc1c(-c2c(O)[nH]c3c(I)cccc23)[nH]c2ccccc12
> 100 µM,> 100 µM,> 100 µM,O=C1C(c2c(O)[nH]c3c(Cl)cccc23)=Nc2ccccc21
> 100 µM,> 100 µM,> 100 µM,O=C1C(c2c(O)[nH]c3c(I)cccc23)=Nc2ccccc21

# Source: ChEMBL document CHEMBL1148731, “An integrated computational approach to the phenomenon of potent and selective inhibition of aurora kinases B and C by a series of 7-substituted indirubins” (J Med Chem, 2007)
